Experiments:
Mu-type opioid receptor [1] = biological target: T1, Mu-type opioid receptor (Homo sapiens, UniProt P35372); assay: Intrinsic activity at recombinant human mu opioid receptor expressed in CHOK1 cells by [35S]GTPgammaS binding assay relative to DAMGO; assay type: functional, cell-based
Outline: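 Membranes from CHO-K1 cells stably transfected with human recombinant μ-opioid receptor; agonist activity measured as [35S]-GTPγS binding. Maximum compound-evoked response minus basal, expressed as percentage of the maximum response evoked by DAMGO.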

Mu-type opioid receptor [2] = biological target: T1, Mu-type opioid receptor; assay: Displacement of [3H]DPN from recombinant human mu opioid receptor expressed in CHOK1 cell membranes
Outline: (§1)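 Competition binding with the radioligand [3H]-DPN on membranes from CHO-K1 cells stably transfected with human recombinant μ or δ opioid receptor or guinea pig κ opioid receptor. Affinity is reported as pKi.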

[3] = biological target: Delta-type opioid receptor (Homo sapiens, UniProt P41143); assay: Displacement of [3H]DPN from recombinant human delta opioid receptor expressed in CHOK1 cell membranes; outline: as §1
[4] = biological target: Kappa-type opioid receptor (Cavia porcellus, UniProt P41144); assay: Displacement of [3H]DPN from guinea pig kappa opioid receptor expressed in CHOK1 cell membranes; outline: as §1
[5] = Half life in rat liver microsomes; assay type: ADME, microsome; conditions: liver microsomes
Liver [6] = assay: (§2) Half life in dog liver microsomes; assay type: ADME, Canis lupus familiaris, microsome; conditions: microsomes
[7] = (§3) Half life in human liver microsomes; assay type: ADME, microsome; conditions: liver microsomes
[8] = as §2; assay type: ADME, Canis lupus familiaris, microsome; conditions: liver microsomes
Liver [9] = assay: as §3; assay type: ADME, microsome; conditions: microsomes

Kappa-type opioid receptor, sequence (P41144 whole entry): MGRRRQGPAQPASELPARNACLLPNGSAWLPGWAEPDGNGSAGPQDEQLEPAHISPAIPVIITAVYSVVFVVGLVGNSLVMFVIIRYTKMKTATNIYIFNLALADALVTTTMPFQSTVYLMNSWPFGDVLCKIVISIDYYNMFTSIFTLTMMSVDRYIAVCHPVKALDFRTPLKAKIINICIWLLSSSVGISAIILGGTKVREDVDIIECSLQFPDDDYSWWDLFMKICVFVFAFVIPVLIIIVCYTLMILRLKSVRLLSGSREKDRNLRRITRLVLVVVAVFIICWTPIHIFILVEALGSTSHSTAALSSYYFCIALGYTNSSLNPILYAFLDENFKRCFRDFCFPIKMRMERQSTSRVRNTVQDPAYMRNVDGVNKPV
Delta-type opioid receptor, sequence (P41143 whole entry): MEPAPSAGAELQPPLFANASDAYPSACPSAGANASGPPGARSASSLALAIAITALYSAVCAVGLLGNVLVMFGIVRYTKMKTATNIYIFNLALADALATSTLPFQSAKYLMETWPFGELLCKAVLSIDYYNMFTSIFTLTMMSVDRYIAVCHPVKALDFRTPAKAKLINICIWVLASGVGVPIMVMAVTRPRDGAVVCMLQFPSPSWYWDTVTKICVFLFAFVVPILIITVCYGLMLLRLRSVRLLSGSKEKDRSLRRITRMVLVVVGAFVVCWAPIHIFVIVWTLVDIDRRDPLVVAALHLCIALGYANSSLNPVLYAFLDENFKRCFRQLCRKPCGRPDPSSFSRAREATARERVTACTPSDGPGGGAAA
T1 sequence (P35372 whole entry): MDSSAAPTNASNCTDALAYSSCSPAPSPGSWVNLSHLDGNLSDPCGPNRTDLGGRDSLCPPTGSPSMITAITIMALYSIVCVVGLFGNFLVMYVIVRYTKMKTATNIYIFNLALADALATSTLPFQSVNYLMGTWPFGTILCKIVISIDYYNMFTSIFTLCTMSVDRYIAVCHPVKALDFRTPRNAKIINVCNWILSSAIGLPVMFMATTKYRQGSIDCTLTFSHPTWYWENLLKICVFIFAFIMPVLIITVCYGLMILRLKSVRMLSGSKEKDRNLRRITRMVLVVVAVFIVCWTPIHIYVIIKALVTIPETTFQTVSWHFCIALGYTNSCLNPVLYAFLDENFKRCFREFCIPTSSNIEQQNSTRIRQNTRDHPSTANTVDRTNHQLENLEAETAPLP

SMILES | Intrinsic activity (Mu-type opioid receptor [1]) [%] | Ki (Mu-type opioid receptor [2]) [nM] | Ki [3] [nM] | Ki [4] [nM] | further results
NC(=O)c1cccc(C2C[C@H]3CC[C@H](C2)N3CC(=O)C2CCCCC2)c1 (relative stereo; 30b) | 93 |  |  |  | 
NC(=O)c1cccc(C2C[C@H]3CC[C@H](C2)N3CC(=O)C2CCCCC2)c1 (relative stereo; 30a) [listing 1 of 2 here] |  | 0.158 | 2 | 0.1 | half-life [5]: 70 min; t1/2 (Liver [6]): 21 min; half-life [7]: > 90 min
CC(C)(C)c1ccc(CN2[C@@H]3CC[C@@H]2CC(c2cccc(O)c2)C3)cc1 (relative stereo; 20a) [listing 1 of 2 here] |  | 0.1 | 0.501 | 0.1 | half-life [5]: 2 min; half-life [8]: 5 min; t1/2 (Liver [9]): 16 min
Oc1cccc(C2C[C@H]3CC[C@H](C2)N3CCCc2ccccc2)c1 (relative stereo; 12a) | 22 |  |  |  | 
NC(=O)c1cccc(C2C[C@H]3CC[C@H](C2)N3CCCCN2C(=O)c3ccccc3C2=O)c1 (relative stereo; 29b) [listing 1 of 2 here] | 75 |  |  |  | 
CC(C)(C)c1ccc(CN2[C@@H]3CC[C@@H]2CC(c2cccc(O)c2)C3)cc1 (relative stereo; 20b) [listing 1 of 2 here] |  | 2 | 31.6 | 3.16 | t1/2 (Liver [6]): 7 min; t1/2 (Liver [9]): 67 min
Oc1cccc(C2C[C@H]3CC[C@H](C2)N3Cc2c(F)cccc2F)c1 (relative stereo; 18a) [listing 1 of 2 here] |  | 15.8 | 158 | 5.01 | half-life [5]: 2 min; half-life [8]: 20 min; t1/2 (Liver [9]): 29 min
CC(C)(C)c1ccc(CN2[C@@H]3CC[C@@H]2CC(c2cccc(C(N)=O)c2)C3)cc1 (relative stereo; 28b) [listing 1 of 2 here] |  | 10 | 200 | 31.6 | 
NC(=O)c1cccc(C2C[C@H]3CC[C@H](C2)N3CC(O)Cc2ccccc2)c1 (relative stereo) | 3 |  |  |  | 
Oc1cccc(C2C[C@H]3CC[C@H](C2)N3CCCOc2ccccc2)c1 (relative stereo; 19b) [listing 1 of 2 here] | 85 |  |  |  | 
NC(=O)c1cccc(C2C[C@H]3CC[C@H](C2)N3CCCOc2ccccc2)c1 (some centres not stated) [listing 1 of 2 here] |  | 6.31 | 100 | 31.6 | t1/2 (Liver [6]): 6 min
CCCCCCCN1[C@@H]2CC[C@@H]1CC(c1cccc(O)c1)C2 (relative stereo; 17a) [listing 1 of 2 here] | 26 |  |  |  | 
CCCCCCCN1[C@@H]2CC[C@@H]1CC(c1cccc(O)c1)C2 (relative stereo; 17a) [listing 2 of 2 here] |  | 0.251 | 2.51 | 0.251 | half-life [5]: 3 min; t1/2 (Liver [6]): 2 min; t1/2 (Liver [9]): 10 min
CC(C)(C)c1ccc(CN2[C@@H]3CC[C@@H]2CC(c2cccc(O)c2)C3)cc1 (relative stereo; 20a) [listing 2 of 2 here] | 100 |  |  |  | 
O=C(CN1[C@@H]2CC[C@@H]1CC(c1cccc(O)c1)C2)C1CCCCC1 (relative stereo; 22b) [listing 1 of 2 here] | 57 |  |  |  | 
NC(=O)c1cccc(C2C[C@H]3CC[C@H](C2)N3CCCOc2ccccc2)c1 (some centres not stated) [listing 2 of 2 here] | 95 |  |  |  | 
Oc1cccc(C2C[C@H]3CC[C@H](C2)N3CCCc2ccccc2)c1 (relative stereo; 12b) [listing 1 of 2 here] | 64 |  |  |  | 
O=C(CN1[C@@H]2CC[C@@H]1CC(c1cccc(O)c1)C2)C1CCCCC1 (relative stereo; 22b) [listing 2 of 2 here] |  | 2 | 20 | 0.794 | t1/2 (Liver [9]): 13 min
CC(C)(C)c1ccc(CN2[C@@H]3CC[C@@H]2CC(c2cccc(O)c2)C3)cc1 (relative stereo; 20b) [listing 2 of 2 here] | 97 |  |  |  | 
O=C1c2ccccc2C(=O)N1CCCCN1[C@@H]2CC[C@@H]1CC(c1cccc(O)c1)C2 (relative stereo; 21b) | 97 |  |  |  | 
Oc1cccc(C2C[C@H]3CC[C@H](C2)N3CCCc2ccccc2)c1 (relative stereo; 12b) [listing 2 of 2 here] |  | 5.01 | 63.1 | 7.94 | t1/2 (Liver [9]): 27 min
NC(=O)c1cccc(C2C[C@H]3CC[C@H](C2)N3CCCCN2C(=O)c3ccccc3C2=O)c1 (relative stereo; 29a) | 0 |  |  |  | 
NC(=O)c1cccc(C2C[C@H]3CC[C@H](C2)N3CC(O)Cc2ccccc2)c1 (stereo in doubt; 31b) | 39 |  |  |  | 
NC(=O)c1cccc(C2C[C@H]3CC[C@H](C2)N3CCCc2ccccc2)c1 (relative stereo; 24b) | 48 |  |  |  | 
NC(=O)c1cccc(C2C[C@H]3CC[C@H](C2)N3CCCOc2ccccc2)c1 (relative stereo) [listing 1 of 2 here] |  | 0.2 | 3.98 | 0.794 | half-life [5]: 2 min; half-life [8]: 7 min; half-life [7]: > 90 min
O=C1c2ccccc2C(=O)N1CCCCN1[C@@H]2CC[C@@H]1CC(c1cccc(O)c1)C2 (relative stereo; 21a) [listing 1 of 2 here] |  | 0.794 | 25.1 | 0.794 | half-life [5]: 18 min; half-life [8]: 11 min; half-life [7]: 33 min
Oc1cccc(C2C[C@H]3CC[C@H](C2)N3Cc2c(F)cccc2F)c1 (relative stereo; 18a) [listing 2 of 2 here] | 36 |  |  |  | 

SMILES | Intrinsic activity (Mu-type opioid receptor [1]) [%] | Ki (Mu-type opioid receptor [2]) [nM] | Ki [3] [nM] | Ki [4] [nM] | further results
NC(=O)c1cccc(C2C[C@H]3CC[C@H](C2)N3CC(=O)C2CCCCC2)c1 (relative stereo; 30a) [listing 2 of 2 here] | 41 |  |  |  | 
O=C(CN1[C@@H]2CC[C@@H]1CC(c1cccc(O)c1)C2)C1CCCCC1 (relative stereo; 22a) [listing 1 of 2 here] | 33 |  |  |  | 
O=C(CN1[C@@H]2CC[C@@H]1CC(c1cccc(O)c1)C2)C1CCCCC1 (relative stereo; 22a) [listing 2 of 2 here] |  | 0.1 | 0.501 | 0.01 | half-life [5]: 2 min; half-life [8]: 2 min; half-life [7]: 12 min
NC(=O)c1cccc(C2C[C@H]3CC[C@H](C2)N3Cc2c(F)cccc2F)c1 (relative stereo; 26b) | 19 |  |  |  | 
NC(=O)c1cccc(C2C[C@H]3CC[C@H](C2)N3Cc2c(F)cccc2F)c1 (relative stereo; 26a) | 26 |  |  |  | 
Oc1cccc(C2C[C@H]3CC[C@H](C2)N3Cc2c(F)cccc2F)c1 (relative stereo; 18b) [listing 1 of 2 here] | 48 |  |  |  | 
NC(=O)c1cccc(C2C[C@H]3CC[C@H](C2)N3CCCc2ccccc2)c1 (relative stereo; 24a) | 24 |  |  |  | 
Oc1cccc(C2C[C@H]3CC[C@H](C2)N3Cc2c(F)cccc2F)c1 (relative stereo; 18b) [listing 2 of 2 here] |  | 631 | 2510 | 126 | t1/2 (Liver [6]): 13 min; t1/2 (Liver [9]): 75 min
Oc1cccc(C2C[C@H]3CC[C@H](C2)N3CCCOc2ccccc2)c1 (relative stereo; 19a) [listing 1 of 2 here] | 9 |  |  |  | 
Oc1cccc(C2C[C@H]3CC[C@H](C2)N3CCCOc2ccccc2)c1 (relative stereo; 19b) [listing 2 of 2 here] |  | 3.16 | 63.1 | 20 | t1/2 (Liver [6]): 2 min; t1/2 (Liver [9]): 20 min
O=C1c2ccccc2C(=O)N1CCCCN1[C@@H]2CC[C@@H]1CC(c1cccc(O)c1)C2 (relative stereo; 21a) [listing 2 of 2 here] | 26 |  |  |  | 
CCCCCCCN1[C@@H]2CC[C@@H]1CC(c1cccc(C(N)=O)c1)C2 (some centres not stated) | 38 |  |  |  | 
Oc1cccc(C2CC3CCC(C2)N3CCCc2ccccc2)c1 (mixture of isomers) | 22 | 0.158 | 1.26 |  | 
Oc1cccc(C2C[C@H]3CC[C@H](C2)N3CC(O)Cc2ccccc2)c1 (relative stereo; 23b) [listing 1 of 2 here] |  | 10 | 251 | 20 | t1/2 (Liver [9]): > 90 min
Oc1cccc(C2C[C@H]3CC[C@H](C2)N3CC(O)Cc2ccccc2)c1 (relative stereo; 23a) [listing 1 of 2 here] |  | 0.251 | 6.31 |  | half-life [5]: 2 min; half-life [8]: 2 min; t1/2 (Liver [9]): 32 min
CCCCCCCN1[C@@H]2CC[C@@H]1CC(c1cccc(O)c1)C2 (relative stereo; 17b) | 62 |  |  |  | 
CC(C)(C)c1ccc(CN2[C@@H]3CC[C@@H]2CC(c2cccc(C(N)=O)c2)C3)cc1 (relative stereo; 28a) | 92 |  |  |  | 
C[C@H]1CN(C[C@H](Cc2ccccc2)C(=O)NCC(=O)O)CC[C@@]1(C)c1cccc(O)c1 [ALVIMOPAN] | -6 |  | 5.01 | 5.01 | half-life [5]: > 90 min; half-life [8]: > 90 min; half-life [7]: > 90 min
NC(=O)c1cccc(C2C[C@H]3CC[C@H](C2)N3CCCOc2ccccc2)c1 (relative stereo) [listing 2 of 2 here] | 0 |  |  |  | 
C[N+]1(CC2CC2)CC[C@]23c4c5ccc(O)c4O[C@H]2C(=O)CC[C@@]3(O)[C@H]1C5 (some centres not stated) [METHYLNALTREXONE] | 24 | 7.94 |  | 20 | half-life [5]: > 90 min; half-life [8]: > 90 min; half-life [7]: > 90 min
CCCCCCCN1[C@@H]2CC[C@@H]1CC(c1cccc(C(N)=O)c1)C2 (relative stereo) | 28 |  |  |  | 
Oc1cccc(C2C[C@H]3CC[C@H](C2)N3CC(O)Cc2ccccc2)c1 (relative stereo; 23a) [listing 2 of 2 here] | 1 |  |  |  | 
NC(=O)c1cccc(C2C[C@H]3CC[C@H](C2)N3CCCCN2C(=O)c3ccccc3C2=O)c1 (relative stereo; 29b) [listing 2 of 2 here] |  | 31.6 | 200 |  | t1/2 (Liver [6]): 11 min
Oc1cccc(C2C[C@H]3CC[C@H](C2)N3CC(O)Cc2ccccc2)c1 (relative stereo; 23b) [listing 2 of 2 here] | 36 |  |  |  | 
CC(C)(C)c1ccc(CN2[C@@H]3CC[C@@H]2CC(c2cccc(C(N)=O)c2)C3)cc1 (relative stereo; 28b) [listing 2 of 2 here] | 73 |  |  |  | 
Oc1cccc(C2C[C@H]3CC[C@H](C2)N3CCCOc2ccccc2)c1 (relative stereo; 19a) [listing 2 of 2 here] |  | 0.1 | 1.58 | 0.251 | half-life [5]: 2 min; t1/2 (Liver [6]): 9 min; half-life [7]: 25 min
